According to ChEMBL document CHEMBL3124767, “Synthesis, biological evaluation and molecular modelling studies of 4-anilinoquinazoline derivatives as protein kinase inhibitors” (Bioorg Med Chem, 2014):

Experiments:
[1] = target: Glycogen synthase kinase-3 (Sus scrofa, UniProt B2LUN4+I6LNT8); assay: Inhibition of GSK3 alpha/beta in pig brain using YRRAAVPPSPSLSRHSSPHQpSEDEEE as substrate by scintillation counting in presence of [gamma-33P]ATP
Procedure, shortened: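 Native GSK-3α/β from porcine brain, run in triplicate in buffer A (10 mM MgCl2, 1 mM EGTA, 1 mM DTT, 25 mM Tris–HCl pH 7.5, 50 µg heparin/mL) with GS-1 peptide substrate and 15 µM [γ-33P]ATP final, 30 min at 30 °C; spotted on P81 phosphocellulose, acid-washed, counted. Single 10 µM screen, then dose–response (usually 0.01–10 µM) for IC50; blank-subtracted, % of uninhibited activity.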

[2] = target: Dual specificity protein kinase CLK1 (Homo sapiens, UniProt P49759); assay: Inhibition of human recombinant GST-fused CLK1 expressed in Escherichia coli using GRSRSRSRSRSR as substrate
Procedure, shortened: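 GST-tagged human CLK1 made in E. coli. Buffer A (MgCl2, EGTA, DTT, 25 mM Tris-HCl pH 7.5, heparin) with 0.15 mg BSA/mL, RS peptide substrate at 1 µg/assay, 15 µM final ATP. Run 30 min at 30 °C in triplicate. Activity is given as % of the no-inhibitor maximum after blank subtraction. Compounds screened at 10 µM; IC50 from dose-response curves (usually 0.01–10 µM).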

[3] = target: Cyclin-dependent kinase 5/CDK5 activator 1 (Homo sapiens, UniProt Q00535); assay: inhibition of human recombinant CDK5/p25 using histone H1 as substrate by scintillation counting in presence of [gamma-33P]ATP; format: protein-complex assay
Procedure, shortened: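 Human recombinant CDK5/p25 in buffer A (Tris-HCl pH 7.5, MgCl2, EGTA, DTT, heparin) with 1 mg/mL histone H1 and 15 µM [γ-33P]ATP. Run 30 min at 30 °C in triplicate. P81 filter binding, phosphoric acid washes, scintillation counting. Activity is % of maximal after blank subtraction. Compounds screened at 10 µM; IC50 from dose-response curves.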

[4] = target: Dual specificity tyrosine-phosphorylation-regulated kinase 1A (Rattus norvegicus, UniProt Q63470); assay: Inhibition of rat recombinant GST-fused DYRK1A expressed in Escherichia coli using KKISGRLSPIMTEQ as substrate by scintillation counting in presence of [gamma-33P]ATP
[5] = Inhibition of CK1 delta/epsilon in pig brain using RRKHAAIGpSAYSITA as substrate by scintillation counting in presence of [gamma-33P]ATP; design: species or system Sus scrofa

Dual specificity protein kinase CLK1, sequence (P49759 whole entry, the tested form may be a part): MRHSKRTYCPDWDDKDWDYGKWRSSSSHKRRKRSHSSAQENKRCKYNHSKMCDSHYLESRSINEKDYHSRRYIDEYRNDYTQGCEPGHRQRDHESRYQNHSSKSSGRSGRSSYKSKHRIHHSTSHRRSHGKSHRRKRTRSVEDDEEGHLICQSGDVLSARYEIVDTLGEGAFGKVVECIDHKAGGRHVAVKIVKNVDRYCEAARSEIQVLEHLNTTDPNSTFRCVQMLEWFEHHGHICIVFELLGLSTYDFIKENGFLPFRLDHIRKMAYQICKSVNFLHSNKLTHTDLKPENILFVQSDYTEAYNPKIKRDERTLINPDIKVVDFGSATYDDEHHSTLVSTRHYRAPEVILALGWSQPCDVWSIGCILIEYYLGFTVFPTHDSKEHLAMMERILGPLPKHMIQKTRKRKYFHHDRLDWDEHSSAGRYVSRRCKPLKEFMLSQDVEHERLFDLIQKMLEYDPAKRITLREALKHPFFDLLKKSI
Cyclin-dependent kinase 5/CDK5 activator 1, sequence (Q00535 whole entry): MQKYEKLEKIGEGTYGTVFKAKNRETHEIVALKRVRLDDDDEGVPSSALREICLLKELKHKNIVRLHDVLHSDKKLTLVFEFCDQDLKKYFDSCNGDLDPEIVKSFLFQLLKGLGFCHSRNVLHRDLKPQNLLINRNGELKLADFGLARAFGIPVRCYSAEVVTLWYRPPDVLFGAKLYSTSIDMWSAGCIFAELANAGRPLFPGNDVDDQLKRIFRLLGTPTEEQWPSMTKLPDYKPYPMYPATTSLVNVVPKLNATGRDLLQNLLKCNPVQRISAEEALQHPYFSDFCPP
Cyclin-dependent kinase 5/CDK5 activator 1, sequence (Q15078 whole entry, further chain): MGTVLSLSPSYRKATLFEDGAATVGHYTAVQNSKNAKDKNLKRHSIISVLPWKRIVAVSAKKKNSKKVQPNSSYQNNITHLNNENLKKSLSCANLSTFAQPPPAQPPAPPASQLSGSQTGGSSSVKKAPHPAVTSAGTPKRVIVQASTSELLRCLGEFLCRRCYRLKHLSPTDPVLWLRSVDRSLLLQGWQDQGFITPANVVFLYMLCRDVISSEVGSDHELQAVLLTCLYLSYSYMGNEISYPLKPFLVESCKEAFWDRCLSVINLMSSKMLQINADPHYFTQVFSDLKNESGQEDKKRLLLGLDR

| Structure (SMILES) | IC50 [1] | IC50 [2] | IC50 [3] | IC50 [4] | IC50 [5] |
| --- | --- | --- | --- | --- | --- |
| COc1ccc(Nc2ncnc3cc(OC)c(OC)cc23)cc1 | > 10 µM | > 10 µM | > 10 µM | > 10 µM | > 10 µM |
| COc1cc2ncnc(Nc3ccc(NC(C)=O)cc3)c2cc1OC | > 10 µM | > 10 µM | > 10 µM | > 10 µM | > 10 µM |
| COc1cc2ncnc(Nc3ccc(C(C)=O)cc3)c2cc1OC | > 10 µM | ≥ 10 µM | > 10 µM | > 10 µM | > 10 µM |
| COc1cc2ncnc(Nc3ccc(C(F)(F)F)cc3)c2cc1OC | > 10 µM | > 10 µM | > 10 µM | > 10 µM | > 10 µM |
| COc1cc2ncnc(Nc3cccc(C(F)(F)F)c3)c2cc1OC | > 10 µM | > 10 µM | > 10 µM | > 10 µM | > 10 µM |
| COc1cc2ncnc(Nc3ccccc3)c2cc1OC | > 10 µM | ≥ 10 µM | > 10 µM | > 10 µM | > 10 µM |
| COc1cc2ncnc(Nc3ccc(F)c(Cl)c3)c2cc1OC | > 10 µM | 7.6 µM | > 10 µM | > 10 µM | > 10 µM |
| COc1cc2ncnc(Nc3ccc(C)c(C)c3)c2cc1OC | > 10 µM | > 10 µM | > 10 µM | > 10 µM | > 10 µM |
| O=C1Nc2cc(Br)ccc2/C1=C1/Nc2ccccc2/C1=N\O [6BIO] | – | 2.1 µM | – | – | – |
| COc1cc2ncnc(Nc3ccc(OC(F)(F)F)cc3)c2cc1OC | > 10 µM | > 10 µM | > 10 µM | > 10 µM | > 10 µM |
| COc1ccc(Nc2ncnc3cc(OC)c(OC)cc23)cc1OC | 3 µM | 1.5 µM | > 10 µM | ≥ 10 µM | > 10 µM |
